Measured values: ChEMBL document CHEMBL3421570, “Combinatorial Libraries As a Tool for the Discovery of Novel, Broad-Spectrum Antibacterial Agents Targeting the ESKAPE Pathogens” (J Med Chem, 2015)
Calls of active or inactive are those of the source. The rule behind the calls is not given here.

System: Enterococcus faecium
Assay: Antimicrobial activity against Enterococcus faecium assessed as inhibition of microbial growth after 24 hrs
Format: functional
Method in brief: (§1)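 Broth microdilution against multidrug-resistant clinical ESKAPE isolates. Overnight cultures (TSB for Gram-positives, LB for Gram-negatives) diluted 1:1000 in fresh medium, compound in DMF (≤2.0% DMF) added at decreasing concentrations, 37°C.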

MIC, inactive:
CCCCCCCN1C(=N)NC[C@@H]1CCCCN1C[C@@H](CCC)N(CCc2cccc(C)c2)C1=N
CCC[C@@H]1CN(CCCC[C@H]2CNC(=N)N2CC2CCCCC2)C(=N)N1
CCC(C)CN1CCN(CCCC[C@H]2CNC(=N)N2CC2CCCCC2)C1=N (some centres undefined)
CCCCCCCN1C(=N)NC[C@@H]1CCCCN1C[C@H]([C@@H](C)CC)NC1=N
CCC[C@@H]1CN(CCCC[C@H]2CNC(=N)N2CC2CCCCC2)C(=N)N1CCc1cccc(C)c1
CCC[C@@H]1CN(CCCC[C@H]2CNC(=N)N2CC2CCC(C)CC2)C(=N)N1 (some centres undefined)
CC[C@H](C)[C@H]1CN(CCCC[C@H]2CNC(=N)N2CC2CCC(C)CC2)C(=N)N1CCc1cccc(C)c1 (some centres undefined)
CCC(C)CN1CCN(CCCC[C@H]2CNC(=N)N2CC2CCC(C)CC2)C1=N (some centres undefined)
CCC[C@@H]1CN(CCCC[C@H]2CNC(=N)N2CC2CCCCC2)C(=N)N1CC(C)CC (some centres undefined)
CCCCCCCN1C(=N)NC[C@@H]1CCCCN1CCN(CCc2cccc(C)c2)C1=N
CCCCCCCN1C(=N)NC[C@@H]1CCCCN1CCN(CC(C)CC)C1=N (some centres undefined)
CCCCCCCN1C(=N)NC[C@@H]1CCCCN1CCNC1=N
CCC[C@@H]1CN(CCCC[C@H]2CNC(=N)N2CC2CCC(C)CC2)C(=N)N1CC(C)CC (some centres undefined)
Cc1cccc(CCN2CCN(CCCC[C@H]3CNC(=N)N3CC3CCC(C)CC3)C2=N)c1 (some centres undefined)

System: Staphylococcus aureus
Assay: Antimicrobial activity against Staphylococcus aureus assessed as inhibition of microbial growth after 24 hrs
Format: functional
Method in brief: as §1

MIC, inactive:
CCCCCCCN1C(=N)NC[C@@H]1CCCCN1C[C@@H](CCC)N(CCc2cccc(C)c2)C1=N
CCC[C@@H]1CN(CCCC[C@H]2CNC(=N)N2CC2CCCCC2)C(=N)N1
CCC(C)CN1CCN(CCCC[C@H]2CNC(=N)N2CC2CCCCC2)C1=N (some centres undefined)
CCCCCCCN1C(=N)NC[C@@H]1CCCCN1C[C@H]([C@@H](C)CC)NC1=N
CCC[C@@H]1CN(CCCC[C@H]2CNC(=N)N2CC2CCCCC2)C(=N)N1CCc1cccc(C)c1
CCC[C@@H]1CN(CCCC[C@H]2CNC(=N)N2CC2CCC(C)CC2)C(=N)N1 (some centres undefined)
CC[C@H](C)[C@H]1CN(CCCC[C@H]2CNC(=N)N2CC2CCC(C)CC2)C(=N)N1CCc1cccc(C)c1 (some centres undefined)
CCC(C)CN1CCN(CCCC[C@H]2CNC(=N)N2CC2CCC(C)CC2)C1=N (some centres undefined)
CCC[C@@H]1CN(CCCC[C@H]2CNC(=N)N2CC2CCCCC2)C(=N)N1CC(C)CC (some centres undefined)
CCCCCCCN1C(=N)NC[C@@H]1CCCCN1CCN(CCc2cccc(C)c2)C1=N
CCCCCCCN1C(=N)NC[C@@H]1CCCCN1CCN(CC(C)CC)C1=N (some centres undefined)
CCCCCCCN1C(=N)NC[C@@H]1CCCCN1CCNC1=N
CCC[C@@H]1CN(CCCC[C@H]2CNC(=N)N2CC2CCC(C)CC2)C(=N)N1CC(C)CC (some centres undefined)
Cc1cccc(CCN2CCN(CCCC[C@H]3CNC(=N)N3CC3CCC(C)CC3)C2=N)c1 (some centres undefined)

System: Klebsiella pneumoniae
Assay: Antimicrobial activity against Klebsiella pneumoniae assessed as inhibition of microbial growth after 24 hrs
Format: functional
Method in brief: as §1

MIC, inactive:
CCCCCCCN1C(=N)NC[C@@H]1CCCCN1C[C@@H](CCC)N(CCc2cccc(C)c2)C1=N
CCC[C@@H]1CN(CCCC[C@H]2CNC(=N)N2CC2CCCCC2)C(=N)N1
CCC(C)CN1CCN(CCCC[C@H]2CNC(=N)N2CC2CCCCC2)C1=N (some centres undefined)
CCCCCCCN1C(=N)NC[C@@H]1CCCCN1C[C@H]([C@@H](C)CC)NC1=N
CCC[C@@H]1CN(CCCC[C@H]2CNC(=N)N2CC2CCCCC2)C(=N)N1CCc1cccc(C)c1
CCC[C@@H]1CN(CCCC[C@H]2CNC(=N)N2CC2CCC(C)CC2)C(=N)N1 (some centres undefined)
CC[C@H](C)[C@H]1CN(CCCC[C@H]2CNC(=N)N2CC2CCC(C)CC2)C(=N)N1CCc1cccc(C)c1 (some centres undefined)
CCC(C)CN1CCN(CCCC[C@H]2CNC(=N)N2CC2CCC(C)CC2)C1=N (some centres undefined)
CCC[C@@H]1CN(CCCC[C@H]2CNC(=N)N2CC2CCCCC2)C(=N)N1CC(C)CC (some centres undefined)
CCCCCCCN1C(=N)NC[C@@H]1CCCCN1CCN(CCc2cccc(C)c2)C1=N
CCCCCCCN1C(=N)NC[C@@H]1CCCCN1CCN(CC(C)CC)C1=N (some centres undefined)
CCCCCCCN1C(=N)NC[C@@H]1CCCCN1CCNC1=N
CCC[C@@H]1CN(CCCC[C@H]2CNC(=N)N2CC2CCC(C)CC2)C(=N)N1CC(C)CC (some centres undefined)
Cc1cccc(CCN2CCN(CCCC[C@H]3CNC(=N)N3CC3CCC(C)CC3)C2=N)c1 (some centres undefined)

System: Acinetobacter baumannii
Assay: Antimicrobial activity against Acinetobacter baumannii assessed as inhibition of microbial growth after 24 hrs
Format: functional
Method in brief: as §1

MIC, inactive:
CCCCCCCN1C(=N)NC[C@@H]1CCCCN1C[C@@H](CCC)N(CCc2cccc(C)c2)C1=N
CCC[C@@H]1CN(CCCC[C@H]2CNC(=N)N2CC2CCCCC2)C(=N)N1
CCC(C)CN1CCN(CCCC[C@H]2CNC(=N)N2CC2CCCCC2)C1=N (some centres undefined)
CCCCCCCN1C(=N)NC[C@@H]1CCCCN1C[C@H]([C@@H](C)CC)NC1=N
CCC[C@@H]1CN(CCCC[C@H]2CNC(=N)N2CC2CCCCC2)C(=N)N1CCc1cccc(C)c1
CCC[C@@H]1CN(CCCC[C@H]2CNC(=N)N2CC2CCC(C)CC2)C(=N)N1 (some centres undefined)
CC[C@H](C)[C@H]1CN(CCCC[C@H]2CNC(=N)N2CC2CCC(C)CC2)C(=N)N1CCc1cccc(C)c1 (some centres undefined)
CCC(C)CN1CCN(CCCC[C@H]2CNC(=N)N2CC2CCC(C)CC2)C1=N (some centres undefined)
CCC[C@@H]1CN(CCCC[C@H]2CNC(=N)N2CC2CCCCC2)C(=N)N1CC(C)CC (some centres undefined)
CCCCCCCN1C(=N)NC[C@@H]1CCCCN1CCN(CCc2cccc(C)c2)C1=N
CCCCCCCN1C(=N)NC[C@@H]1CCCCN1CCN(CC(C)CC)C1=N (some centres undefined)
CCCCCCCN1C(=N)NC[C@@H]1CCCCN1CCNC1=N
CCC[C@@H]1CN(CCCC[C@H]2CNC(=N)N2CC2CCC(C)CC2)C(=N)N1CC(C)CC (some centres undefined)
Cc1cccc(CCN2CCN(CCCC[C@H]3CNC(=N)N3CC3CCC(C)CC3)C2=N)c1 (some centres undefined)

System: Pseudomonas aeruginosa
Assay: Antimicrobial activity against Pseudomonas aeruginosa assessed as inhibition of microbial growth after 24 hrs
Format: functional
Method in brief: as §1

MIC, inactive:
CCCCCCCN1C(=N)NC[C@@H]1CCCCN1C[C@@H](CCC)N(CCc2cccc(C)c2)C1=N
CCC[C@@H]1CN(CCCC[C@H]2CNC(=N)N2CC2CCCCC2)C(=N)N1
CCC(C)CN1CCN(CCCC[C@H]2CNC(=N)N2CC2CCCCC2)C1=N (some centres undefined)
CCCCCCCN1C(=N)NC[C@@H]1CCCCN1C[C@H]([C@@H](C)CC)NC1=N
CCC[C@@H]1CN(CCCC[C@H]2CNC(=N)N2CC2CCCCC2)C(=N)N1CCc1cccc(C)c1
CCC[C@@H]1CN(CCCC[C@H]2CNC(=N)N2CC2CCC(C)CC2)C(=N)N1 (some centres undefined)
CC[C@H](C)[C@H]1CN(CCCC[C@H]2CNC(=N)N2CC2CCC(C)CC2)C(=N)N1CCc1cccc(C)c1 (some centres undefined)
CCC(C)CN1CCN(CCCC[C@H]2CNC(=N)N2CC2CCC(C)CC2)C1=N (some centres undefined)
CCC[C@@H]1CN(CCCC[C@H]2CNC(=N)N2CC2CCCCC2)C(=N)N1CC(C)CC (some centres undefined)
CCCCCCCN1C(=N)NC[C@@H]1CCCCN1CCN(CCc2cccc(C)c2)C1=N
CCCCCCCN1C(=N)NC[C@@H]1CCCCN1CCN(CC(C)CC)C1=N (some centres undefined)
CCCCCCCN1C(=N)NC[C@@H]1CCCCN1CCNC1=N
CCC[C@@H]1CN(CCCC[C@H]2CNC(=N)N2CC2CCC(C)CC2)C(=N)N1CC(C)CC (some centres undefined)
Cc1cccc(CCN2CCN(CCCC[C@H]3CNC(=N)N3CC3CCC(C)CC3)C2=N)c1 (some centres undefined)

System: Enterobacter cloacae
Assay: Antimicrobial activity against Enterobacter cloacae assessed as inhibition of microbial growth after 24 hrs
Format: functional
Method in brief: as §1

MIC, inactive:
CCCCCCCN1C(=N)NC[C@@H]1CCCCN1C[C@@H](CCC)N(CCc2cccc(C)c2)C1=N
CCC[C@@H]1CN(CCCC[C@H]2CNC(=N)N2CC2CCCCC2)C(=N)N1
CCC(C)CN1CCN(CCCC[C@H]2CNC(=N)N2CC2CCCCC2)C1=N (some centres undefined)
CCCCCCCN1C(=N)NC[C@@H]1CCCCN1C[C@H]([C@@H](C)CC)NC1=N
CCC[C@@H]1CN(CCCC[C@H]2CNC(=N)N2CC2CCCCC2)C(=N)N1CCc1cccc(C)c1
CCC[C@@H]1CN(CCCC[C@H]2CNC(=N)N2CC2CCC(C)CC2)C(=N)N1 (some centres undefined)
CC[C@H](C)[C@H]1CN(CCCC[C@H]2CNC(=N)N2CC2CCC(C)CC2)C(=N)N1CCc1cccc(C)c1 (some centres undefined)
CCC(C)CN1CCN(CCCC[C@H]2CNC(=N)N2CC2CCC(C)CC2)C1=N (some centres undefined)
CCC[C@@H]1CN(CCCC[C@H]2CNC(=N)N2CC2CCCCC2)C(=N)N1CC(C)CC (some centres undefined)
CCCCCCCN1C(=N)NC[C@@H]1CCCCN1CCN(CCc2cccc(C)c2)C1=N
CCCCCCCN1C(=N)NC[C@@H]1CCCCN1CCN(CC(C)CC)C1=N (some centres undefined)
CCCCCCCN1C(=N)NC[C@@H]1CCCCN1CCNC1=N
CCC[C@@H]1CN(CCCC[C@H]2CNC(=N)N2CC2CCC(C)CC2)C(=N)N1CC(C)CC (some centres undefined)
Cc1cccc(CCN2CCN(CCCC[C@H]3CNC(=N)N3CC3CCC(C)CC3)C2=N)c1 (some centres undefined)
